{"source": "ChEMBL document CHEMBL1126893", "about": "“Synthesis and CLOGP correlation of imidooxy anticonvulsants” (J Med Chem, 1993)", "key": {"Mus musculus [1]": {"tested_on": "Mus musculus", "experiment": "Anticonvulsant activity was measured by rotarod toxicity teston mice at 0.25 hr at the dose of 50 mg/kg; number of animals protected/number of animals tested, 0/4", "assay_type": "functional"}, "Mus musculus [2]": {"tested_on": "Mus musculus", "experiment": "Anticonvulsant activity was measured by subcutaneous pentylenetetrazole test on mice at 4 h at the dose of 300 mg/kg; number of animals protected/number of animals tested, 0/1", "assay_type": "functional"}, "Mus musculus [3]": {"tested_on": "Mus musculus", "experiment": "Anticonvulsant activity was measured by maximal electroshock test on mice at 4 hr at the dose of 50 mg/kg; number of animals protected/number of animals tested, 0/4", "assay_type": "functional"}, "Mus musculus [4]": {"tested_on": "Mus musculus", "experiment": "Anticonvulsant activity was measured by rotarod toxicity test on mice at 30 min at the dose of 100 mg/kg; number of animals protected/number of animals tested, 0/8", "assay_type": "functional"}, "Mus musculus [5]": {"tested_on": "Mus musculus", "experiment": "Anticonvulsant activity was measured by rotarod toxicity teston mice at 0.50 hr at the dose of 50 mg/kg; number of animals protected/number of animals tested, 0/4", "assay_type": "functional"}, "Mus musculus [6]": {"tested_on": "Mus musculus", "experiment": "Anticonvulsant activity was measured by maximal electroshock test on mice at 30 min at the dose of 300 mg/kg; number of animals protected/number of animals tested, 1/1", "assay_type": "functional"}, "Mus musculus [7]": {"tested_on": "Mus musculus", "experiment": "Anticonvulsant activity was measured by maximal electroshock test on mice at 2 hr at the dose of 50 mg/kg; number of animals protected/number of animals tested, 1/4", "assay_type": "functional"}, "Mus musculus [8]": {"tested_on": "Mus musculus", "experiment": "Anticonvulsant activity was measured by rotarod toxicity test on mice at 4 hr at the dose of 50 mg/kg; number of animals protected/number of animals tested, 0/4", "assay_type": "functional"}, "Mus musculus [9]": {"tested_on": "Mus musculus", "experiment": "Anticonvulsant activity was measured by rotarod toxicity test on mice at 4 hr at the dose of 100 mg/kg; number of animals protected/number of animals tested, 0/4", "assay_type": "functional"}, "Mus musculus [10]": {"tested_on": "Mus musculus", "experiment": "Anticonvulsant activity was measured by rotarod toxicity test on mice at 30 min at the dose of 300 mg/kg; number of animals protected/number of animals tested, 4/4", "assay_type": "functional"}, "Mus musculus [11]": {"tested_on": "Mus musculus", "experiment": "Anticonvulsant activity was measured by maximal electroshock test on mice at 050 hr at the dose of 50 mg/kg; number of animals protected/number of animals tested, 0/4", "assay_type": "functional"}, "Mus musculus [12]": {"tested_on": "Mus musculus", "experiment": "Anticonvulsant activity was measured by rotarod toxicity test on mice at 2 hr at the dose of 50 mg/kg; number of animals protected/number of animals tested, 0/4", "assay_type": "functional"}, "Mus musculus [13]": {"tested_on": "Mus musculus", "experiment": "Anticonvulsant activity was measured by rotarod toxicity test on mice at 1 hr at the dose of 50 mg/kg; number of animals protected/number of animals tested, 0/4", "assay_type": "functional"}, "Mus musculus [14]": {"tested_on": "Mus musculus", "experiment": "Anticonvulsant activity was measured by maximal electroshock test on mice at 0.25 hr at the dose of 50 mg/kg; number of animals protected/number of animals tested, 0/4", "assay_type": "functional"}, "Mus musculus [15]": {"tested_on": "Mus musculus", "experiment": "Anticonvulsant activity was measured by maximal electroshock test on mice at 1 hr at the dose of 50 mg/kg; number of animals protected/number of animals tested, 0/4", "assay_type": "functional"}, "Mus musculus [16]": {"tested_on": "Mus musculus", "experiment": "Anticonvulsant activity was measured by subcutaneous pentylenetetrazole test on mice at 30 min at the dose of 100 mg/kg; number of animals protected/number of animals tested, 0/1", "assay_type": "functional"}, "Mus musculus [17]": {"tested_on": "Mus musculus", "experiment": "Anticonvulsant activity was measured by maximal electroshock test on mice at 4 hr at the dose of 300 mg/kg; number of animals protected/number of animals tested, 0/1", "assay_type": "functional"}, "Mus musculus [18]": {"tested_on": "Mus musculus", "experiment": "Anticonvulsant activity was measured by rotarod toxicity test on mice at 4 hr at the dose of 300 mg/kg; number of animals protected/number of animals tested, 0/2", "assay_type": "functional"}, "Mus musculus [19]": {"tested_on": "Mus musculus", "experiment": "Anticonvulsant activity was measured by maximal electroshock test on mice at 4 hr at the dose of 100 mg/kg; number of animals protected/number of animals tested, 0/3", "assay_type": "functional"}, "Mus musculus [20]": {"tested_on": "Mus musculus", "experiment": "Anticonvulsant activity was measured by maximal electroshock test on mice at 30 min at the dose of 100 mg/kg; number of animals protected/number of animals tested, 0/3", "assay_type": "functional"}, "Mus musculus [21]": {"tested_on": "Mus musculus", "experiment": "Anticonvulsant activity was measured by subcutaneous pentylenetetrazole test on mice at 4 hr at the dose of 100 mg/kg; number of animals protected/number of animals tested, 0/1", "assay_type": "functional"}, "Mus musculus [22]": {"tested_on": "Mus musculus", "experiment": "Anticonvulsant activity was measured by subcutaneous pentylenetetrazole test on mice at 30 min at the dose of 300 mg/kg; number of animals protected/number of animals tested, 0/1", "assay_type": "functional"}, "Mus musculus [23]": {"tested_on": "Mus musculus", "experiment": "Anticonvulsant activity was measured by rotarod toxicity test on mice at 4 h at the dose of 300 mg/kg; number of animals protected/number of animals tested 0/2", "assay_type": "functional"}, "Mus musculus [24]": {"tested_on": "Mus musculus", "experiment": "Anticonvulsant activity was measured by subcutaneous pentylenetetrazole test on mice at 30 min at the dose of 300 mg/kg; number of animals protected/number of animals tested 1/1", "assay_type": "functional"}, "Mus musculus [25]": {"tested_on": "Mus musculus", "experiment": "Time of peak effect of toxicity of compound was measured by both MES and sc Met test in mice", "assay_type": "functional", "how_it_was_run": "(§1)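 Phase II quantification in mice after ip dosing. ED50 (scMet or MES) measured at the time of peak effect. TD50 (rotorod neurologic deficit) measured at the time of peak neurologic deficit. Medians and 95% confidence limits by the Litchfield-Wilcoxon method. Protective index = TD50/ED50. Time of peak effect determined in the MES or scMet test.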"}, "Mus musculus [26]": {"tested_on": "Mus musculus", "experiment": "Anticonvulsant activity was measured by maximal electroshock test on mice at 0.25 hr at the dose of 100 mg/kg; number of animals protected/number of animals tested 2/2", "assay_type": "functional"}, "Mus musculus [27]": {"tested_on": "Mus musculus", "experiment": "Anticonvulsant activity was measured by maximal electroshock test on mice at 30 min at the dose of 300 mg/kg; number of animals protected/number of animals tested 1/1", "assay_type": "functional"}, "Mus musculus [28]": {"tested_on": "Mus musculus", "experiment": "Anticonvulsant activity was measured by rotarod toxicity test on mice at 30 min at the dose of 300 mg/kg; number of animals protected/number of animals tested 4/4", "assay_type": "functional"}, "Mus musculus [29]": {"tested_on": "Mus musculus", "experiment": "Anticonvulsant activity was measured by subcutaneous pentylenetetrazole test on mice at 1 hr at the dose of 100 mg/kg; number of animals protected/number of animals tested 0/2", "assay_type": "functional"}, "Mus musculus [30]": {"tested_on": "Mus musculus", "experiment": "Time of peak effect of activity of compound was measured by both MES and sc Met test in mice", "assay_type": "functional", "how_it_was_run": "as §1"}, "Mus musculus [31]": {"tested_on": "Mus musculus", "experiment": "Anticonvulsant activity was measured by subcutaneous pentylenetetrazole test on mice at 0.25 hr at the dose of 100 mg/kg; number of animals protected/number of animals tested 2/2", "assay_type": "functional"}, "Mus musculus [32]": {"species_on_record": "Mus musculus", "experiment": "Protective index (TD50/ED50) value in MES test in mice", "assay_type": "functional"}, "Mus musculus [33]": {"tested_on": "Mus musculus", "experiment": "Anticonvulsant activity was measured by subcutaneous pentylenetetrazole test on mice at 4 hr at the dose of 300 mg/kg; number of animals protected/number of animals tested 0/1", "assay_type": "functional"}, "Mus musculus [34]": {"tested_on": "Mus musculus", "experiment": "Anticonvulsant activity was measured by subcutaneous maximal electroshock test on mice at 1 hr at the dose of 100 mg/kg; number of animals protected/number of animals tested 1/2", "assay_type": "functional"}, "Mus musculus [35]": {"species_on_record": "Mus musculus", "experiment": "Protective index (TD50/ED50) value in scMET test in mice", "assay_type": "functional", "how_it_was_run": "as §1"}, "Mus musculus [36]": {"tested_on": "Mus musculus", "experiment": "Anticonvulsant activity was measured by rotarod toxicity test on mice at 1 hr at the dose of 100 mg/kg; number of animals protected/number of animals tested 0/4", "assay_type": "functional"}, "Mus musculus [37]": {"tested_on": "Mus musculus", "experiment": "Anticonvulsant activity was measured by rotarod toxicity test on mice at 0.25 hr at the dose of 100 mg/kg; number of animals protected/number of animals tested 0/4", "assay_type": "functional"}, "Mus musculus [38]": {"tested_on": "Mus musculus", "experiment": "Anticonvulsant activity was measured by maximal electroshock test on mice at 4 h at the dose of 300 mg/kg; number of animals protected/number of animals tested 0/1", "assay_type": "functional"}, "Mus musculus [39]": {"species_on_record": "Mus musculus", "experiment": "animal or person"}}, "data": [{"smiles": "O=C1CC2(CCCC2)C(=O)N1OCc1ccccc1Cl", "values": [{"measurement": "Ratio", "setting": "Mus musculus [1]", "value": 0}, {"measurement": "Ratio", "setting": "Mus musculus [2]", "value": 0}, {"measurement": "Ratio", "setting": "Mus musculus [3]", "value": 0}, {"measurement": "Ratio", "setting": "Mus musculus [4]", "value": 0}, {"measurement": "Ratio", "setting": "Mus musculus [5]", "value": 0}, {"measurement": "Ratio", "setting": "Mus musculus [6]", "value": 1}, {"measurement": "Ratio", "setting": "Mus musculus [7]", "value": 1}, {"measurement": "Ratio", "setting": "Mus musculus [8]", "value": 0}, {"measurement": "Ratio", "setting": "Mus musculus [9]", "value": 0}, {"measurement": "Ratio", "setting": "Mus musculus [10]", "value": 4}, {"measurement": "Ratio", "setting": "Mus musculus [11]", "value": 0}, {"measurement": "Ratio", "setting": "Mus musculus [12]", "value": 0}, {"measurement": "Ratio", "setting": "Mus musculus [13]", "value": 0}, {"measurement": "Ratio", "setting": "Mus musculus [14]", "value": 0}, {"measurement": "Ratio", "setting": "Mus musculus [15]", "value": 0}, {"measurement": "Ratio", "setting": "Mus musculus [16]", "value": 0}, {"measurement": "Ratio", "setting": "Mus musculus [17]", "value": 0}, {"measurement": "Ratio", "setting": "Mus musculus [18]", "value": 0}, {"measurement": "Ratio", "setting": "Mus musculus [19]", "value": 0}, {"measurement": "Ratio", "setting": "Mus musculus [20]", "value": 0}, {"measurement": "Ratio", "setting": "Mus musculus [21]", "value": 0}, {"measurement": "Ratio", "setting": "Mus musculus [22]", "value": 0}]}, {"smiles": "O=C1CC2(CCCC2)C(=O)N1OCc1ccccc1Br", "values": [{"measurement": "Ratio", "setting": "Mus musculus [23]", "value": 0}, {"measurement": "Ratio", "setting": "Mus musculus [24]", "value": 1}, {"measurement": "TPE", "setting": "Mus musculus [25]", "value": 0.25}, {"measurement": "Ratio", "setting": "Mus musculus [26]", "value": 2}, {"measurement": "Ratio", "setting": "Mus musculus [27]", "value": 1}, {"measurement": "Ratio", "setting": "Mus musculus [28]", "value": 4}, {"measurement": "Ratio", "setting": "Mus musculus [29]", "value": 0}, {"measurement": "TPE", "setting": "Mus musculus [30]", "value": 0.25}, {"measurement": "Ratio", "setting": "Mus musculus [31]", "value": 2}, {"measurement": "PI", "setting": "Mus musculus [32]", "value": 2.3}, {"measurement": "Ratio", "setting": "Mus musculus [33]", "value": 0}, {"measurement": "Ratio", "setting": "Mus musculus [34]", "value": 1}, {"measurement": "PI", "setting": "Mus musculus [35]", "value": 1.7}, {"measurement": "Ratio", "setting": "Mus musculus [36]", "value": 0}, {"measurement": "Ratio", "setting": "Mus musculus [37]", "value": 0}, {"measurement": "Ratio", "setting": "Mus musculus [38]", "value": 0}]}, {"smiles": "CCCC(CCC)C(=O)O", "note": "[VALPROIC ACID]", "values": [{"measurement": "TPE", "setting": "Mus musculus [25]", "value": 0.25}, {"measurement": "TPE", "setting": "Mus musculus [30]", "value": 0.25, "unit": "toxicity"}, {"measurement": "ED50", "setting": "Mus musculus [39]", "value": 149, "unit": "mg/kg"}]}]}
